{"source": "paper PMC2688716", "about": "(European neuropsychopharmacology : the journal of the …, 2008)", "key": {"Serotonin transporter": {"biological_target": "Serotonin transporter (Rattus norvegicus, UniProt P31652)", "sequence (P31652 whole entry)": "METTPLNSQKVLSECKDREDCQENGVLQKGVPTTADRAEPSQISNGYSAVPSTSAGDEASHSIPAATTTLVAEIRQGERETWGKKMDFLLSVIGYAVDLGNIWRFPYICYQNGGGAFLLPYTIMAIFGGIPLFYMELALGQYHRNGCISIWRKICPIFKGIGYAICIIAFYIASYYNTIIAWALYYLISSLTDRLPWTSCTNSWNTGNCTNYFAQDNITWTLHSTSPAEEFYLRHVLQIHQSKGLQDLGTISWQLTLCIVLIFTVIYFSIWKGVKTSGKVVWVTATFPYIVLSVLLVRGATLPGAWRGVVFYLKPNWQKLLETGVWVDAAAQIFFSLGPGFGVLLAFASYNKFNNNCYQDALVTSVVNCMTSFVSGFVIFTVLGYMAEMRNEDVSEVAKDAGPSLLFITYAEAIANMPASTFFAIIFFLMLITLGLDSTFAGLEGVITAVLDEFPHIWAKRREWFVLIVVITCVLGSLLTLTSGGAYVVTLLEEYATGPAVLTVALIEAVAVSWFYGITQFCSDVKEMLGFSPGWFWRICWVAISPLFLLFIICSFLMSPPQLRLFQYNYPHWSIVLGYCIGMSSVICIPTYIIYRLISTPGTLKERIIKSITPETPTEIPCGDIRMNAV", "assay": "Radioligand binding, serotonin transporter", "details": "0.2 nM [3H]paroxetine; nonspecific 1.5 μM imipramine; rat brainstem; 90 min at 25° C; in-house; >10,000 = less than 30% displacement"}, "Melatonin receptor": {"biological_target": "Melatonin receptor", "assay": "Radioligand binding, melatonin receptors", "details": "70 pM [125I]2-Iodomelatonin; nonspecific 0.1 μM 2-iodomelatonin; chicken brain; by NOVASCREEN; >10,000 = less than 30% displacement", "in_short": "(§1)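 Run by a contract screening service. Binding was measured in tissue homogenates. Ki was calculated with the Cheng-Prusoff equation from separately determined Kd values and reported as mean ± SEM of replicate assays.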"}, "[1]": {"biological_target": "Muscarinic, central receptor", "assay": "Radioligand binding, muscarinic central", "details": "0.15 nM [3H]QNB; nonspecific 0.1 μM atropine; rat cerebral cortex; by NOVASCREEN; >10,000 = less than 30% displacement"}, "[2]": {"biological_target": "Muscarinic, peripheral receptor", "assay": "Radioligand binding, muscarinic peripheral", "details": "0.3 nM [3H]QNB; nonspecific 0.1 μM atropine; guinea pig bladder; by NOVASCREEN; >10,000 = less than 30% displacement"}, "[3]": {"biological_target": "Calcium, type N ion channel (Rattus norvegicus, UniProt Q02294)", "sequence (P54287 whole entry)": "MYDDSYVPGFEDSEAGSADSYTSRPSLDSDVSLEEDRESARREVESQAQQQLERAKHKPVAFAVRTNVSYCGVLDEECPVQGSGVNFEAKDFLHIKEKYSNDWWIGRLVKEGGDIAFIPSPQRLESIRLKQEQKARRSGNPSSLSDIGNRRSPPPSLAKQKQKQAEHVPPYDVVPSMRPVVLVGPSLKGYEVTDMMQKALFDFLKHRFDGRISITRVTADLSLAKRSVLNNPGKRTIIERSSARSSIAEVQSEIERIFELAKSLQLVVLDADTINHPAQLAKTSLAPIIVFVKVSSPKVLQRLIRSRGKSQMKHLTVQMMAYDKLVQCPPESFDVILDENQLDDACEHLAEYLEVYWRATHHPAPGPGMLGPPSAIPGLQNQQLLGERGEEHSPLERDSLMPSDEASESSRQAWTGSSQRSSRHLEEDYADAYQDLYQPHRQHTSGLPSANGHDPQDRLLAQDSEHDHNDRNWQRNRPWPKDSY", "sequence (P54290 945-1091, further chain)": "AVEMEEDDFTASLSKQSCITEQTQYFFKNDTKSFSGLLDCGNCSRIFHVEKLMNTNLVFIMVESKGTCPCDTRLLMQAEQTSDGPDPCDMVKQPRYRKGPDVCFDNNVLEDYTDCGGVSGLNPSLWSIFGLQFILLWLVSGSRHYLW", "sequence (Q02294 whole entry)": "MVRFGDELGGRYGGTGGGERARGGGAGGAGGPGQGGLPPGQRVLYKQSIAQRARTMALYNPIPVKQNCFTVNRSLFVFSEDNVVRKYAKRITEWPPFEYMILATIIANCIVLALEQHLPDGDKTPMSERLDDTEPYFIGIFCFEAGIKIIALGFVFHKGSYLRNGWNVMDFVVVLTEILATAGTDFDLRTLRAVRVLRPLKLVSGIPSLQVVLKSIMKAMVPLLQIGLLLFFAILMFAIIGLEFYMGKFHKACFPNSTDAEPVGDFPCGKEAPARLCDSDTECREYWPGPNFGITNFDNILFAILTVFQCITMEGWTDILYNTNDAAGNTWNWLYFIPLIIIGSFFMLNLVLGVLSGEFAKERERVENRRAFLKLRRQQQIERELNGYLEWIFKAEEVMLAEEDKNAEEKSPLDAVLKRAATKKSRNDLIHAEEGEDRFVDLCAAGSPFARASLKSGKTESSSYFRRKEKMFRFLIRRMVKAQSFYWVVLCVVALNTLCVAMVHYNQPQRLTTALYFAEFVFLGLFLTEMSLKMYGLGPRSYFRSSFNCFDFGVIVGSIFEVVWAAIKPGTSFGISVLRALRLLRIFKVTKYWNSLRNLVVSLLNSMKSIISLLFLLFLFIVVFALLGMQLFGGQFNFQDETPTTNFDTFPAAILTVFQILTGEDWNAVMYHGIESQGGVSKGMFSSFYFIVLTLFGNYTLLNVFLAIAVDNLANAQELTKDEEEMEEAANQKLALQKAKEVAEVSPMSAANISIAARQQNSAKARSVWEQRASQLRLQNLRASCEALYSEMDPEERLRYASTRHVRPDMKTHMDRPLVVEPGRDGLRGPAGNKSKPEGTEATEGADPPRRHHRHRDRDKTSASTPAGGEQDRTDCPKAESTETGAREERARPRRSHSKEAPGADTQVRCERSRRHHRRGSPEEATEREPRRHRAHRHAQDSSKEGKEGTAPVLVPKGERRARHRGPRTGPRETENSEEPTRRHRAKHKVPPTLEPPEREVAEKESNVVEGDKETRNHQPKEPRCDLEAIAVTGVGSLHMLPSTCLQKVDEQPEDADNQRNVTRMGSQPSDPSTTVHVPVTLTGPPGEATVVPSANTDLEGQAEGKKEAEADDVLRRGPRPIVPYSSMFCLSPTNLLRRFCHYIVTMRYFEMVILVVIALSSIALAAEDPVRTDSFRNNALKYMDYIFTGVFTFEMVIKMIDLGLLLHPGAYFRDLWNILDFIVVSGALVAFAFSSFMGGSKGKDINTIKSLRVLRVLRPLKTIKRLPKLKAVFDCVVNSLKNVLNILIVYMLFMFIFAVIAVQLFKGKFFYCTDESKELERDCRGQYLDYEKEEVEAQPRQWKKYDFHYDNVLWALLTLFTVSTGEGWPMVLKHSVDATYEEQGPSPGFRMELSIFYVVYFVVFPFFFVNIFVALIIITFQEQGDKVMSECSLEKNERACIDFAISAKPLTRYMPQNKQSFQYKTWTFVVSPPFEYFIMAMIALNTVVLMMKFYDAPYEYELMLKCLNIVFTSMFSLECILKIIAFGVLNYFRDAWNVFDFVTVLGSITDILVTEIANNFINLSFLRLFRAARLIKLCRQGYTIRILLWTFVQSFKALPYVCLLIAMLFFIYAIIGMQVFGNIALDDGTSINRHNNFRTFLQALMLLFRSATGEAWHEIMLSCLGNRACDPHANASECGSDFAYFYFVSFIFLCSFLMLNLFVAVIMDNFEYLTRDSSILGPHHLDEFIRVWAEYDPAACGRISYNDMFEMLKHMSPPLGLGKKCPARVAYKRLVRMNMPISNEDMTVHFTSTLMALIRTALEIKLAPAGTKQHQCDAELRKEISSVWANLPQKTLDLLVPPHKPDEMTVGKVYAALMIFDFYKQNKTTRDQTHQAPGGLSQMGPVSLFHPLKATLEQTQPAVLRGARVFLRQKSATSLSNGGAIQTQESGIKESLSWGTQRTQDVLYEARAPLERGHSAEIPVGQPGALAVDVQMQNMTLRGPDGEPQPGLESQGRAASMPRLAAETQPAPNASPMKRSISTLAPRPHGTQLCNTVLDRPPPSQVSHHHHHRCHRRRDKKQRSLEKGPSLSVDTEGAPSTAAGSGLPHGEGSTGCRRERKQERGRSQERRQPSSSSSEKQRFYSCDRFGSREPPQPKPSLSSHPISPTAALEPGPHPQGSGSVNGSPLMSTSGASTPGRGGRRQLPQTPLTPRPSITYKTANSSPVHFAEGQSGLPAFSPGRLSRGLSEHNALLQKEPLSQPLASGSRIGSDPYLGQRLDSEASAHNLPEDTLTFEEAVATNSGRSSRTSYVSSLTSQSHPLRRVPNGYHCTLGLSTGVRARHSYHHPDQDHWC", "sequence (P54290 25-944, further chain)": "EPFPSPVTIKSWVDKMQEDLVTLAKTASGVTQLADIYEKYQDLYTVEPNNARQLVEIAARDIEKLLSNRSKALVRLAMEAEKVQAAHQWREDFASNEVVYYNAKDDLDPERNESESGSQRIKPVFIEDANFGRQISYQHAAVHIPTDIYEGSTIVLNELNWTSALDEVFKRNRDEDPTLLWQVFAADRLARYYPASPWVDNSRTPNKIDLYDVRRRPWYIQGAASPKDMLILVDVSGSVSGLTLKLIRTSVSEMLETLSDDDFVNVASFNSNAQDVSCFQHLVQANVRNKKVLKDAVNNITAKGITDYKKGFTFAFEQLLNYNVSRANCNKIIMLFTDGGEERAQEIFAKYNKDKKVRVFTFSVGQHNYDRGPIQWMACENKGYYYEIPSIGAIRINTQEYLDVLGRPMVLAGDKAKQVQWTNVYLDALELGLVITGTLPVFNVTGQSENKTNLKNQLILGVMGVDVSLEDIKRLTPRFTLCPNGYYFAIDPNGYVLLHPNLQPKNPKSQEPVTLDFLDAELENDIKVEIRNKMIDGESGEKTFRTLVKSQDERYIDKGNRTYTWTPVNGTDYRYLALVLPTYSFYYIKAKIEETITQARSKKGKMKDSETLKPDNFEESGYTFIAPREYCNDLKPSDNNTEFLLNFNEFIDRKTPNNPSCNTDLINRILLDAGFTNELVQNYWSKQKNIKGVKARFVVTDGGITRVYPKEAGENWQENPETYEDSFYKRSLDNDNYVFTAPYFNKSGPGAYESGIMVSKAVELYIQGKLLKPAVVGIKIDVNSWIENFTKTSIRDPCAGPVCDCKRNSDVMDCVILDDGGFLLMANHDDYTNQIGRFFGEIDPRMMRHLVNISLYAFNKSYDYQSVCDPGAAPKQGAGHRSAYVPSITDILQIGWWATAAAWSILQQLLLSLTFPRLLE", "assay": "Radioligand binding, calcium channel type N", "details": "0.01 nM [125I]ω-conotoxin GVIA; nonspecific 0.1 μM ω-conotoxin GVIA; rat cerebral cortex; by NOVASCREEN; >10,000 = less than 30% displacement"}, "[4]": {"biological_target": "Potassium, ATP-sensitive ion channel", "assay": "Radioligand binding, ATP-sensitive potassium channel", "details": "0.2 nM [3H]glibenclamide; nonspecific 0.1 μM glibenclamide; rat cerebral cortex; by NOVASCREEN; >10,000 = less than 30% displacement", "in_short": "as §1"}, "male, Swiss Webster mice [5]": {"test_system": "male, Swiss Webster mice", "assay": "Locomotor activity measurements", "assay_type": "in vivo, mouse", "details": "i.p."}, "male, Swiss Webster mice [6]": {"test_system": "male, Swiss Webster mice", "assay": "Dopamine assay, striatum", "assay_type": "in vivo, mouse", "details": "AC927 10 mg/kg pretreatment + methamphetamine 5 mg/kg; Tukey q=5.58, P < 0.01"}, "male, Swiss Webster mice [7]": {"test_system": "male, Swiss Webster mice", "assay": "Dopamine assay, cerebellum", "assay_type": "in vivo, mouse", "details": "AC927 10 mg/kg pretreatment + methamphetamine 5 mg/kg; Tukey q=4.55, P < 0.05"}, "male, Swiss Webster mice [8]": {"test_system": "male, Swiss Webster mice", "assay": "Core body temperature measurements", "assay_type": "in vivo, mouse", "details": "AC927 5–20 mg/kg, i.p., 4 times at 2 h intervals; measured 1 h after each injection"}, "[9]": {"details": "ref Matsumoto and Mack, 2001; Matsumoto et al., 2002, 2003; cited from earlier work"}, "tumor cells": {"test_system": "tumor cells", "details": "through a σ receptor-mediated mechanism; ref Crawford et al., 2002; cited from earlier work"}, "male, Swiss Webster mice [10]": {"test_system": "male, Swiss Webster mice", "assay": "Dopamine transporter", "details": "4 times at 2 h intervals"}, "NG108-15 cells": {"test_system": "NG108-15 cells", "assay": "Cytotoxicity", "assay_type": "cell-based", "details": "methamphetamine 10–300 μM; 24 h and 48 h; 37° C; P < 0.0001"}}, "note": "Structures can show the parent of a compound that is named as a salt."}
{"smiles": "O=C(O)C(=O)O.c1ccc(CCN2CCCCC2)cc1", "note": "[AC927, N-phenethylpiperidine oxalate]", "values": [{"measurement": "Ki", "setting": "Serotonin transporter", "value": "> 10", "unit": "µM"}, {"measurement": "Ki", "setting": "Melatonin receptor", "value": "> 10", "unit": "µM"}, {"measurement": "Ki", "setting": "[1]", "value": "> 10", "unit": "µM"}, {"measurement": "Ki", "setting": "[2]", "value": "> 10", "unit": "µM"}, {"measurement": "Ki", "setting": "[3]", "value": "> 10", "unit": "µM"}, {"measurement": "Ki", "setting": "[4]", "value": "> 10", "unit": "µM"}, {"measurement": "Locomotor activity, dose response of AC927 alone", "setting": "male, Swiss Webster mice [5]; AC927 0–20 mg/kg, activity quantified for 30 min, F(2,23)=7.45, P < 0.005", "value": "dose dependently decreased locomotor activity"}, {"measurement": "Locomotor activity vs. saline control", "setting": "male, Swiss Webster mice [5]; AC927 alone 10 mg/kg, q=1.09, n.s.", "value": "did not differ significantly from the saline control"}, {"measurement": "Locomotor activity vs. saline control", "setting": "male, Swiss Webster mice [5]; AC927 alone 20 mg/kg, q=3.80, P < 0.01", "value": "differed significantly from the saline control"}, {"measurement": "Methamphetamine-induced striatal dopamine depletion, AC927 10 mg/kg", "setting": "male, Swiss Webster mice [6]", "value": "significantly attenuated"}, {"measurement": "Methamphetamine-induced cerebellar dopamine depletion, AC927 10 mg/kg", "setting": "male, Swiss Webster mice [7]", "value": "significantly attenuated"}, {"measurement": "Core body temperature, AC927 alone", "setting": "male, Swiss Webster mice [8]", "value": "did not significantly change core body temperature"}, {"measurement": "Acute locomotor stimulant effects of cocaine", "setting": "[9]", "value": "significantly attenuate the acute locomotor stimulant effects of cocaine"}, {"measurement": "Apoptosis in tumor cells", "setting": "tumor cells", "value": "attenuate apoptosis in tumor cells"}, {"measurement": "DAT immunoreactivity in striatum, AC927 alone", "setting": "male, Swiss Webster mice [10]; AC927 10 mg/kg, i.p. + saline, q=3.56, n.s.", "value": "no significant effects on DAT expression"}]}
{"smiles": "CN[C@@H](C)Cc1ccccc1", "note": "[Methamphetamine, Methamphetamine hydrochloride, reference compound]", "values": [{"measurement": "Locomotor activity, dose response of methamphetamine", "setting": "male, Swiss Webster mice [5]; methamphetamine 0–1 mg/kg, activity quantified for 30 min, F(3,34)=5.93, P < 0.005", "value": "progressive increase in locomotor activity"}, {"measurement": "Locomotor activity vs. saline control", "setting": "male, Swiss Webster mice [5]; methamphetamine 1 mg/kg, Dunnett q=3.61, P < 0.01", "value": "differed significantly from the saline control"}, {"measurement": "Cytotoxicity (cell morphology score), methamphetamine", "setting": "NG108-15 cells", "value": "concentration dependent increase in neurotoxicity"}, {"measurement": "DAT immunoreactivity in striatum, methamphetamine", "setting": "male, Swiss Webster mice [10]; methamphetamine 5 mg/kg, i.p., one week later, q=14.26, P < 0.001", "value": "significant reduction in DAT immunoreactivity"}]}
